The EternaBench riboswitch data

Tested on: MS2 coat protein
Assay: apparent Kd, MS2 coat protein; higher = weaker binding; RNA-MaP array; FMN 200 µM where present
Summary of the method: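 SNAP-549-labelled MS2 coat protein, doubled from 0.7 or 1.5 nM to 3 µM, was titrated over designs transcribed by stalled E. coli RNA polymerase on Illumina sequencing-chip clusters. Titrations were run without and then with constant ligand in 100 mM Tris-HCl pH 7.5, 80 mM KCl, 4 mM MgCl2, BSA, DTT, yeast tRNA and Tween-20. The apparent Kd is the median of filtered per-cluster fits to green signal normalised to red-channel RNA signal and control-cluster median Fmax.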

[1] = designed as: OFF switch for flavin mononucleotide, no ligand
[2] = ligand present: flavin mononucleotide, designed as: OFF switch for flavin mononucleotide
[3] = designed as: ON switch for flavin mononucleotide, no ligand
[4] = ligand present: flavin mononucleotide, designed as: ON switch for flavin mononucleotide

Row | Sequence | apparent Kd [1] | apparent Kd [2] | apparent Kd [3] | apparent Kd [4]
1 | CCUUGACAUGAGGAUCACCCAUGUGAGGAUAUAGAAUACUUCAUACACUGACCUCCUUCUAGAAGGCACAUCUC | 15.3 nM | 15.1 nM |  | 
2 | UCAUACAUUCGAGGAUAUCGGUGAGAAAUCUUUCGAGAAGGCGAUUCAUGAUUUAUUAUCCUGGACAUGAGGAUCACCCAUGUA |  |  | 85.3 nM | 65.5 nM
3 | UGAAAUCAUGUAGGAUAUGCAUGGCGAAGCUACGCAGAAGGACAUGAGGAUCACCCAUGUUCUAGCUACCGAGUACGGUGGCAA | 23.1 nM | 121 nM |  | 
4 | GUCGGAAACGACAAAAGUAUGGAUCCAGAAGGCAUGACACAUGAGGAUCACCCAUGUCUAAGAUAUGAGGAUAUGGAUCCAUAC |  |  | 4.97 nM | 4.71 nM
5 | UUAAAUCGAAACAUGAGGAUCACCCAUGUGUUGUAAUUAACAUAGGAUAUGUAUAUACUUUUUAAAUAGAAGGAUGAUAAUACU |  |  | 16.1 nM | 11.6 nM
6 | AAAAAACAUGAGGAUCACCCAUGUAAAAAAAAUAGAGGAUAUGGGUGAUCCAAAAAAAAACCAGAAGGCUAAAAAA |  |  | 18.2 nM | 16.6 nM
7 | AAUAAACUCACAGGAUAUAGCAUAGGUCGCGUGAACUUACAGGCGACUAUGCUAGAAGGGUGACCACAUGAGGAUCACCCAUGU |  |  | 734 nM | 145 nM
8 | CACGGAUGAUCAGGAUAUGCUAAAGCAGGCUGACAUGAGGAUCACCCAUGUCCCAGAAACUGUGGGCAGAAGGGAUGUAAUGUU |  |  | 49.8 nM | 12.2 nM
9 | ACUCGGAGCUGGCGACAGAAGACAUGAGGAUCACCCAUGUAGAGAAGGAGCCCUGGGACCGGUGGCUAGGAUAUUUACAUCGGU | 6.9 nM | 12.3 nM |  | 
10 | UAAUCUCAGAUAGGAUAUAUAGGAUGAUUUAAGACUGAACAUGAGGAUCACCCAUGUGAUUAUCUGUAGAAGGAUCAAUGACCC |  |  | 389 nM | 348 nM
11 | UAUAUAUAGUAAGGAUAUGUAUUUAGUUUAUAAACAGAAGGUACUGACAUGAGGAUCACCCAUGUUUUAGUGUGGGCAUGUAGA | 87.7 nM | 127 nM |  | 
12 | GGAGCACACAUUAACAUGAGGAUCACCCAUGUCAAAAGACAUGAGGAUAUGGAUCCGAAAAGGACCCAGAAGGCAUGGUGCUCC |  |  | 427 nM | 21.8 nM
13 | GUAGCUACUAUUAUACAUGAGGAUCACCCAUGUUACAUGGGUAAGGAUAUUGAAGUUAUUAUUAUCAAGAAGGUACUAUGCUAC |  |  | 570 nM | 102 nM
14 | CUAUUUAAGCAGAAGGCGUGGGAAAGAUUUACACGAGGAUAUGCGAUAACGGCGUAUGACAUGAGGAUCACCCAUGUACGUGCG |  |  | 7.22 nM | 4.47 nM
15 | AUCGUGCAGCUUUGCUGUACGAGUACAUGAGGAUCACCCAUGUAGGAUAUGGUACGCUUUGCGUGCUAGAAGGAUAUGCGAUUG | 43.8 nM | 46.1 nM |  | 
16 | GCACUGACAGGAUAUACAUGAGGAUCACCCAUGUGACCCUUACAGUACUCGCGUACUGGUAGAAGGGUCUGUGC |  | 140 nM |  | 
17 | AGGAGUAAAGGGAAUAACAUGAGGAUCACCCAUGUAUGGGAGAGAAGGCAGAUCGGAGGACGAUCUGAGGAUAUUUAAACUCUA |  |  | 72.5 nM | 16.8 nM
18 | GGGUACAUCGGAGGAUAUAAUGUAAAUACAUGAGGAUCACCCAUGUCGAUGGAGACAUCGGAGAUUGAGAAGGCCGAUGUACCG |  |  | 110 nM | 38.4 nM
19 | AAAAAGUCAGGAUAUACAUGAGGAUCACCCAUGUAAAAAAAAGGGAAAAAAAAAAAGGGUAGAAGGGACGAAAA | 37.8 nM | 33 nM |  | 
20 | CAGUACUGAGGAUAUACAUGAGGAUCACCCAUGUGUUCCAGCUAGGAAACUAGCAAAAGUAGAAGGCAGUUCUG | 20.2 nM | 182 nM |  | 
21 | AUCCGGCGUGUAGGAUAUGGAUCCGAUUAGGAUCCAGAAGGACAUGAGGAUCACCCAUGUACAUGUAAACAGUCAUCACCGGAU | 6.59 nM | 14 nM |  | 
22 | AACGAUCUAGGAUAUACAUGAGGAUCACCCAUGUAAGAGCCCAAACCAGGCUCCCUCUGUAGAAGGAGGUCAAA |  | 50.9 nM |  | 
23 | UGUUGUUCAGGAUAUGAUGUGUUAUACAUGAGGAUCACCCAUGUGGGUCCUGAUUUGGCGUCAGAAGGGAAUGUUG | 116 nM | 200 nM |  | 
